Source: ChEMBL document CHEMBL4706580, “4-Amino-1,2,4-triazole-3-thione-derived Schiff bases as metallo-β-lactamase inhibitors” (Eur J Med Chem, 2020)
Activity calls are given as the source filed them. The calls are words filed in the database; no cut-off is given here.

Columns and labels:
[1] = Inhibition of beta-lactamase NDM1 (unknown origin) expressed in Escherichia coli BL21(DE3) using cefotaxime/nitrocefin as substrate by measuring substrate hydrolysis at 200 uM by spectrophotometric analysis
[2] = Inhibition of beta-lactamase IMP-1 (unknown origin) expressed in Escherichia coli LZ2310 assessed as potentiation of ceftazidime antibacterial activity by measuring ceftazidime induced diameter of inhibition zone at 40 uM incubated for 18 hrs by disk diffusion method (reference value: 9 mm)
Procedure, shortened: (§1)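 Efflux-deficient E. coli LZ2310 (NorE, MdfA, AcrA knocked out) carrying pLB-II with the cloned MBL gene. Mueller-Hinton, CLSI disk diffusion; antibiotic disks (30 µg cefoxitin for VIM-2, 10 µg ampicillin for VIM-4, 30 µg ceftazidime for NDM-1/IMP-1) loaded with inhibitor in DMSO (≤15 µL). Zone diameter after 18 h, 35 ± 1 °C; DMSO and 220 µg EDTA controls. Triplicate.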

[3] = Inhibition of beta-lactamase VIM-4 (unknown origin) expressed in Escherichia coli LZ2310 assessed as potentiation of ampicillin antibacterial activity by measuring ampicillin induced diameter of inhibition zone at 40 uM incubated for 18 hrs by disk diffusion method (reference value: 6 mm); procedure, shortened: as §1
[4] = Inhibition of beta-lactamase VIM2 (unknown origin) expressed in Escherichia coli BL21(DE3) using imipenem as substrate by measuring substrate hydrolysis at 100 uM by spectrophotometric analysis
Procedure, shortened: (§2)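 Purified enzyme (overproduced in E. coli BL21(DE3), pET-9a; ion-exchange and gel filtration), 1-70 nM final. Reporter substrate 150 μM imipenem, read at 300 nm, 30 °C, 50 mM HEPES pH 7.5. Single-point screen at 100 or 200 μM; Ki from v0/vi vs [I] (0.5–1,000 μM final) assuming competitive inhibition, or Dixon plot. Triplicate.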

[5] = Inhibition of beta-lactamase L1 (unknown origin) expressed in Escherichia coli BL21(DE3) using nitrocefin as substrate by measuring substrate hydrolysis preincubated for 30 mins by spectrophotometric analysis
Procedure, shortened: (§3)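 Enzyme 0.2–0.8 nM in 25 mM HEPES pH 7.5 with 50 μM ZnCl2 final, pre-incubated 30 min at 21 °C with inhibitor (100 μM screen). Nitrocefin 100 μM final, read at 482 nm, 30 °C. Residual activity vs three uninhibited samples; Ki (1–100 μM inhibitor) from Hanes linearization, competitive model. Triplicate.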

[6] = Inhibition of beta-lactamase NDM1 (unknown origin) expressed in Escherichia coli BL21(DE3) using cefotaxime/nitrocefin as substrate by measuring substrate hydrolysis at 100 uM by spectrophotometric analysis
[7] = Inhibition of beta-lactamase CphA (unknown origin) expressed in Escherichia coli BL21(DE3) using imipenem as substrate by measuring substrate hydrolysis by spectrophotometric analysis
Procedure, shortened: (§4)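 Enzyme 0.2–0.8 nM in 15 mM cacodylate pH 6.5, no added zinc, pre-incubated 30 min at 21 °C with inhibitor (100 μM screen). Imipenem substrate added from 10 mM stock; hydrolysis at 300 nm, 30 °C. Residual activity vs three uninhibited samples; Ki (1–100 μM inhibitor) by Hanes linearization, competitive model. Triplicate.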

[8] = Inhibition of beta-lactamase VIM2 (unknown origin) expressed in Escherichia coli BL21(DE3) using imipenem as substrate by measuring substrate hydrolysis at 200 uM by spectrophotometric analysis; procedure, shortened: as §2
[9] = target: Hydroxyacylglutathione hydrolase (Homo sapiens); assay: Inhibition of human Glyoxalase II expressed in Escherichia coli BL21 (DE3)
[10] = Inhibition of beta-lactamase VIM4 (unknown origin) expressed in Escherichia coli BL21(DE3) using imipenem as substrate by measuring substrate hydrolysis by spectrophotometric analysis; procedure, shortened: as §2
[11] = Inhibition of beta-lactamase IMP-1 (unknown origin) expressed in Escherichia coli BL21(DE3) using imipenem as substrate by measuring substrate hydrolysis by spectrophotometric analysis; procedure, shortened: as §2
[12] = Binding affinity to beta-lactamase VIM-2 expressed in Escherichia coli BL21(DE3) assessed as dissociation constant at 25 degC by isothermal titration calorimetry
Procedure, shortened: (§5)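 VIM-2 (19 μM) in 10 mM HEPES-NaOH, 0.15 M NaCl, 50 μM ZnSO4, pH 7.5, DMSO matched to ligand (1-2% final). One 0.5 μl then 19 × 2 μl injections of compound (200-400 μM), 150 s apart, 25 °C. Buffer dilution heats subtracted; nonlinear least-squares fit for n, Ka, ΔH; compound concentration adjusted in fitting so n ≈ 1.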

[13] = Inhibition of beta-lactamase VIM-2 (unknown origin) expressed in Escherichia coli LZ2310 assessed as potentiation of cefoxitin antibacterial activity by measuring cefoxitin induced diameter of inhibition zone at 40 uM incubated for 18 hrs by disk diffusion method (reference value: 14 mm); procedure, shortened: as §1
[14] = Inhibition of beta-lactamase VIM2 (unknown origin) expressed in Escherichia coli BL21(DE3) using imipenem as substrate by measuring substrate hydrolysis by spectrophotometric analysis; procedure, shortened: as §2
[15] = Inhibition of beta-lactamase NDM1 (unknown origin) expressed in Escherichia coli BL21(DE3) using cefotaxime/nitrocefin as substrate by measuring substrate hydrolysis by spectrophotometric analysis
Procedure, shortened: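 His-tagged enzyme from E. coli BL21(DE3) pET-15b, affinity-purified, 1-70 nM final. Reporter substrate 120 μM cefotaxime (260 nm) or 100 μM nitrocefin (482 nm), 30 °C, 50 mM HEPES pH 7.5. Inhibitor 0.5–1,000 μM final; competitive Ki from v0/vi vs [I] slope or Dixon plot. Triplicate.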

[16] = Binding affinity to beta-lactamase VIM-2 expressed in Escherichia coli BL21(DE3) assessed as association constant at 25 degC by isothermal titration calorimetry; procedure, shortened: as §5
[17] = Binding affinity to beta-lactamase VIM-2 expressed in Escherichia coli BL21(DE3) assessed as Gibbs free energy at 25 degC by isothermal titration calorimetry; procedure, shortened: as §5
[18] = Inhibition of beta-lactamase IMP-1 (unknown origin) expressed in Escherichia coli BL21(DE3) using imipenem as substrate by measuring substrate hydrolysis at 200 uM by spectrophotometric analysis; procedure, shortened: as §2
[19] = Binding affinity to beta-lactamase VIM-2 expressed in Escherichia coli BL21(DE3) assessed as change in entropy at 25 degC by isothermal titration calorimetry; procedure, shortened: as §5
[20] = Binding affinity to beta-lactamase VIM-2 expressed in Escherichia coli BL21(DE3) assessed as change in enthalpy at 25 degC by isothermal titration calorimetry; procedure, shortened: as §5
[21] = Inhibition of beta-lactamase IMP-1 (unknown origin) expressed in Escherichia coli BL21(DE3) using imipenem as substrate by measuring substrate hydrolysis at 100 uM by spectrophotometric analysis; procedure, shortened: as §2
[22] = Inhibition of beta-lactamase CphA (unknown origin) expressed in Escherichia coli BL21(DE3) using imipenem as substrate by measuring substrate hydrolysis at 100 uM by spectrophotometric analysis; procedure, shortened: as §4
[23] = Inhibition of beta-lactamase CphA (unknown origin) expressed in Escherichia coli BL21(DE3) using imipenem as substrate by measuring substrate hydrolysis at 200 uM by spectrophotometric analysis
[24] = Inhibition of beta-lactamase NDM-1 (unknown origin) expressed in Escherichia coli LZ2310 assessed as potentiation of ceftazidime antibacterial activity by measuring ceftazidime induced diameter of inhibition zone at 40 uM incubated for 18 hrs by disk diffusion method (reference value: 15 mm); procedure, shortened: as §1
[25] = Inhibition of beta-lactamase L1 (unknown origin) expressed in Escherichia coli BL21(DE3) using nitrocefin as substrate by measuring substrate hydrolysis at 100 uM preincubated for 30 mins by spectrophotometric analysis; procedure, shortened: as §3
[26] = Inhibition of beta-lactamase L1 (unknown origin) expressed in Escherichia coli BL21(DE3) using nitrocefin as substrate by measuring substrate hydrolysis at 200 uM preincubated for 30 mins by spectrophotometric analysis

| SMILES | inhibition [1] | inhibition zone (IZ) [3] | inhibition [6] | IC50 [9] | inhibition zone (IZ) [13] | Ka [16] | deltaG [17] | inhibition [18] | -TdeltaS [19] | deltaH [20] | inhibition [21] | Ki [5] | Ki [7] | Ki [10] | Kd [12] | Ki [14] | Ki [15] | further results |
| --- | --- | --- | --- | --- | --- | --- | --- | --- | --- | --- | --- | --- | --- | --- | --- | --- | --- | --- |
| Cc1ccccc1-c1n[nH]c(=S)n1/N=C/c1ccc(OCc2ccccc2)cc1 | inactive | 6 mm | inactive | 5900 nM | – | – | – | – | – | – | – | 12000 nM | 22000 nM | 2100 nM | – | – | – | inhibition zone (IZ) [2]: 9 mm; inhibition [4]: inactive; inhibition [8]: inactive; Ki [11]: 300 nM |
| O=C(O)c1ccccc1/C=N/n1c(-c2ccccc2)n[nH]c1=S | – | – | – | 25500 nM | 20 mm | 1.9 10^6/M | -8.5 kcal/mol | inactive | 4.9 kcal/mol | -3.6 kcal/mol | inactive | 5000 nM | 58000 nM | 1400 nM | 519 nM | 2700 nM | 38000 nM | – |
| COc1ccc(O)c(-c2n[nH]c(=S)n2/N=C/c2ccccc2C(=O)O)c1 | – | 6 mm | – | – | 14 mm | 2.6 10^6/M | -8.7 kcal/mol | inactive | 2.4 kcal/mol | -6.3 kcal/mol | inactive | 9000 nM | 13000 nM | 500 nM | 389 nM | 700 nM | 27000 nM | – |
| O=C(O)c1ccccc1/C=N/n1c(-c2ccc3ccccc3c2)n[nH]c1=S | – | – | – | 13200 nM | 15 mm | 1.4 10^6/M | -8.4 kcal/mol | – | 5.1 kcal/mol | -3.3 kcal/mol | – | 4620 nM | – | 400 nM | 713 nM | 700 nM | 2300 nM | inhibition zone (IZ) [2]: 9 mm; inhibition [23]: inactive; inhibition zone (IZ) [24]: 15 mm; Ki [11]: 10600 nM; inhibition [22]: inactive |
| Oc1ccc(/C=N/n2c(-c3cccc(Br)c3)n[nH]c2=S)c(O)c1 | – | – | 45% | – | – | 3.1 10^6/M | -8.8 kcal/mol | inactive | -1.6 kcal/mol | -10.4 kcal/mol | inactive | – | – | 13000 nM | 323 nM | 620 nM | – | inhibition [26]: inactive; inhibition [25]: inactive |

Now from value to compound, other results behind:

| inhibition [1] | inhibition zone (IZ) [3] | inhibition [6] | IC50 [9] | inhibition zone (IZ) [13] | Ka [16] | deltaG [17] | inhibition [18] | -TdeltaS [19] | deltaH [20] | inhibition [21] | SMILES | Ki [5] | Ki [7] | Ki [10] | Kd [12] | Ki [14] | Ki [15] | further results |
| --- | --- | --- | --- | --- | --- | --- | --- | --- | --- | --- | --- | --- | --- | --- | --- | --- | --- | --- |
| – | 6 mm | – | – | 14 mm | 7.7 10^6/M | -8 kcal/mol | – | -1.1 kcal/mol | -9.1 kcal/mol | 45% | Cc1ccccc1-c1n[nH]c(=S)n1/N=C/c1ccc(O)c(C(=O)O)c1 | 13000 nM | – | 1400 nM | 1300 nM | 2000 nM | – | inhibition [22]: 39% |
| – | 6 mm | – | – | 14 mm | 1.2 10^6/M | -8.2 kcal/mol | – | 4.3 kcal/mol | -3.1 kcal/mol | 53% | O=C(O)c1ccccc1/C=N/n1c(-c2cc(Cl)cc(Cl)c2)n[nH]c1=S | 3000 nM | 4000 nM | 800 nM | 863 nM | 3000 nM | 30000 nM | – |
| inactive | 6 mm | inactive | 19000 nM | 14 mm | – | – | – | – | – | – | Cc1ccccc1-c1n[nH]c(=S)n1/N=C/c1ccc(O)cc1O | 31000 nM | 62000 nM | 400 nM | – | 7000 nM | – | – |
| inactive | 6 mm | inactive | – | 14 mm | 3.4 10^6/M | -7.5 kcal/mol | inactive | -2.1 kcal/mol | -9.6 kcal/mol | inactive | Oc1ccc(/C=N/n2c(-c3ccccc3O)n[nH]c2=S)c(O)c1 | – | 6000 nM | 500 nM | 2980 nM | 2000 nM | – | inhibition [25]: 31% |
